≈ marks a conversion by molar mass, not a printed value. Blank lines part the entries; values can stand above or below the compound they belong to. Calls of active or inactive are those of the source.
Legend:
[1] = tested on: Mus musculus; assay: In vivo Mean survival time of Plasmodium berghei parasitized mice dosed at 640 mg/kg; assay type: functional
Method in brief: (§1)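 Mice infected with drug-sensitive Plasmodium berghei strain KBG 173. Result given as T − C: the mean survival time of treated mice beyond that of untreated infected controls. A compound counts as active when T − C is ≥ 6.2 days.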

[2] = tested on: Mus musculus; assay: In vivo Mean survival time of Plasmodium berghei parasitized mice dosed at 40 mg/kg; assay type: functional; method in brief: as §1
[3] = tested on: Plasmodium falciparum; assay: (§2) In vitro antimalarial activity against Plasmodium falciparum D6; assay type: functional, organism-based
Method in brief: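 Parasite growth inhibition read as uptake of tritiated hypoxanthine.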

[4] = tested on: Plasmodium falciparum; assay: In vitro antimalarial activity against Plasmodium falciparum W2; assay type: functional, organism-based
Method in brief: (§3)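 Parasite growth inhibition was read out as uptake of tritiated hypoxanthine.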

[5] = tested on: Mus musculus; assay: In vivo Mean survival time of Plasmodium berghei parasitized mice dosed at 160 mg/kg; assay type: functional; method in brief: as §1
[6] = tested on: Mus musculus; assay: In vivo Mean survival time of Plasmodium berghei parasitized mice dosed at 640 mg/kg; Not active; assay type: functional, organism-based; parameters: dose 640 mg/kg
Method in brief: (§4)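 Mice were infected with the drug-sensitive P. berghei strain KBG 173 and given the stated dose. T − C is the mean survival time of treated mice beyond that of untreated controls. A compound counts as active only if T − C is ≥ 6.2 days, and toxicity is flagged separately.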

[7] = tested on: Mus musculus; assay: In vivo Mean survival time of Plasmodium berghei parasitized mice dosed at 40 mg/kg; Not active; assay type: functional, organism-based; parameters: dose 40 mg/kg; method in brief: as §4
[8] = tested on: Plasmodium falciparum; assay: In vitro antimalarial activity against Plasmodium falciparum D6.; assay type: functional, organism-based; method in brief: as §3
[9] = tested on: Mus musculus; assay: In vivo Mean survival time of Plasmodium berghei parasitized mice dosed at 160 mg/kg; Not active; assay type: functional, organism-based; parameters: dose 160 mg/kg; method in brief: as §4
[10] = tested on: Mus musculus; assay: In vivo Mean survival time of Plasmodium berghei parasitized mice dosed at 640 mg/kg; Toxic; assay type: functional, organism-based; parameters: dose 640 mg/kg; method in brief: as §4
[11] = tested on: Plasmodium falciparum; assay: as §2; assay type: functional, organism-based; method in brief: as §3; remark: listed apart in the source
[12] = tested on: Mus musculus; assay: In vivo Mean survival time of Plasmodium berghei parasitized mice dosed at 160 mg/kg; Toxic; assay type: functional, organism-based; parameters: dose 160 mg/kg; method in brief: as §4

Compound: COc1ccc2c(c1OC)C[N+]1([O-])CCc3cc4c(cc3C1C2)OCO4 (stereo not given)
- T-C [1]: 0 days
- T-C [2]: 0 days
- IC50 [3]: 0.565 µg/mL (≈ 1.59 µM)
- IC50 [4]: 0.558 µg/mL (≈ 1.57 µM)
- T-C [5]: 0.2 days

- IC50 [4]: 0.143 µg/mL (≈ 0.395 µM)
- IC50 [8]: 0.101 µg/mL (≈ 0.279 µM)
Compound: COc1ccc2c(c1OC)C(C#N)N1CCc3cc4c(cc3C1=C2)OCO4 (stereo not given)
- T-C [6]: inactive
- T-C [7]: inactive
- T-C [9]: inactive

- IC50 [3]: 0.97 µg/mL
- IC50 [4]: 1.34 µg/mL
Compound: COc1ccc2c(c1OC)C[N+]1(C)CCc3cc4c(cc3C1C2)OCO4.[I-] (stereo not given)
- T-C [6]: inactive
- T-C [7]: inactive
- T-C [9]: inactive

Compound: COc1ccc2c(OC)c3[n+](cc2c1OC)CCc1cc2c(cc1-3)OCO2
- T-C [1]: 0.2 days
- T-C [2]: -0.2 days
- IC50 [4]: 0.701 µg/mL
- IC50 [8]: 0.568 µg/mL
- T-C [5]: -0.2 days

Compound: COc1ccc2cc3[n+](cc2c1OC)CCc1cc2c(cc1-3)OCO2.[Cl-] [BERBERINE CHLORIDE]
- T-C [2]: 0.6 days
- T-C [10]: Toxic
- IC50 [11]: 0.141 µg/mL
- IC50 [4]: 0.148 µg/mL
- T-C [5]: 1 days

Compound: COc1ccc2c(c1OC)CN1CCc3cc4c(cc3[C@@H]1C2)OCO4 [CANADINE]
- T-C [1]: 0.3 days
- T-C [2]: 0.1 days
- IC50 [3]: 0.555 µg/mL (≈ 1.64 µM)
- IC50 [4]: 1.74 µg/mL (≈ 5.12 µM)
- T-C [5]: 0.1 days

Compound: COc1ccc2c(c1OC)CN1CCc3cc4c(cc3C1=C2)OCO4 [DIHYDROBERBERINE]
- T-C [2]: -0.2 days
- IC50 [3]: 0.12 µg/mL (≈ 0.356 µM)
- T-C [10]: Toxic
- IC50 [4]: 0.171 µg/mL (≈ 0.507 µM)
- T-C [12]: Toxic

Compound: COc1cc2c(cc1O)CC[n+]1cc3c(OC)c(OC)ccc3cc1-2.[Cl-] [JATRORRHIZINE CHLORIDE]
- IC50 [3]: 0.422 µg/mL
- IC50 [4]: 1.61 µg/mL
- T-C [6]: inactive
- T-C [7]: inactive
- T-C [9]: inactive

Compound: COc1ccc2cc3n(c(=O)c2c1OC)CCc1cc2c(cc1-3)OCO2 [OXYBERBERINE]
- T-C [1]: 0.3 days
- T-C [2]: 0.1 days
- IC50 [4]: 2.01 µg/mL (≈ 5.71 µM)
- IC50 [8]: 0.557 µg/mL (≈ 1.59 µM)
- T-C [5]: 0.5 days

Compound: COc1cc2c(cc1OC)-c1cc3ccc(OC)c(OC)c3c[n+]1CC2.[Cl-] [PALMATINE CHLORIDE]
- T-C [2]: 0.5 days
- T-C [10]: Toxic
- IC50 [4]: 0.163 µg/mL
- IC50 [8]: 0.281 µg/mL
- T-C [12]: Toxic

Source: ChEMBL document CHEMBL1124122, “Protoberberine alkaloids as antimalarials” (J Med Chem, 1988)
